Experimental data as given in ChEMBL document CHEMBL4033795, “Design, Synthesis, and Structure-Activity Relationship Study of 2-Oxo-3,4-dihydropyrimido[4,5- d]pyrimidines as New Colony Stimulating Factor 1 Receptor (CSF1R) Kinase Inhibitors” (J Med Chem, 2018).
pIC50: −log10 of the molar value.

Key:
Rattus norvegicus [1] = experiment: AUC (0 to infinity) in Sprague-Dawley rat at 25 mg/kg administered via oral gavage measured up to 72 hrs by LC/MS analysis; type: ADME, organism-based; design: dose 25 mg/kg, route oral, time infinity; conditions: in vivo
In short: (§1)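 Male Sprague-Dawley rats, 4–6 weeks old, acclimatised 1 week, were dosed iv at 5 mg/kg or by oral gavage at 25 mg/kg. Vehicle was 2% DMSO, 4% EtOH, 4% castor oil, 90% H2O. Blood was drawn by orbital sinus puncture from 2 min to 72 h into heparinized tubes. Plasma was assayed by LC/MS with propranolol as internal standard. Three animals per group.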

Rattus norvegicus [2] = experiment: Apparent clearance in Sprague-Dawley rat at 25 mg/kg administered via oral gavage measured up to 72 hrs by LC/MS analysis; type: ADME, organism-based; conditions: in vivo, iv, 5 mg/kg, in the assay text read “5 mg/kg administered intravenously” for “25 mg/kg administered via oral gavage”; in short: as §1
[3] = Half life in Sprague-Dawley rat at 25 mg/kg administered via oral gavage measured up to 72 hrs by LC/MS analysis; type: ADME, organism-based; conditions: in vivo; in short: as §1
[4] = Oral bioavailability in Sprague-Dawley rat at 25 mg/kg administered via gavage measured up to 72 hrs by LC/MS analysis; type: ADME, organism-based; conditions: in vivo; in short: as §1
[5] = AUC (0 to infinity) in Sprague-Dawley rat at 5 mg/kg, iv measured up to 72 hrs by LC/MS analysis; type: ADME, organism-based; design: dose 5 mg/kg, time infinity, route intravenous; conditions: in vivo; in short: as §1
[6] = Half life in Sprague-Dawley rat at 5 mg/kg, iv measured up to 72 hrs by LC/MS analysis; type: ADME, organism-based; conditions: in vivo; in short: as §1
[7] = Cmax in Sprague-Dawley rat at 25 mg/kg administered via oral gavage measured up to 72 hrs by LC/MS analysis; type: ADME, organism-based; design: dose 25 mg/kg, route oral; conditions: in vivo; in short: as §1
[8] = biological target: Macrophage colony-stimulating factor 1 receptor (Homo sapiens, UniProt P07333); experiment: Inhibition of recombinant human His-tagged CSF1R cytoplasmic domain (538 to 910 residues) expressed in baculovirus using tyr4 peptide as substrate after 1 hr by FRET-based Z'-Lyte assay
Sequence of Macrophage colony-stimulating factor 1 receptor (P07333 whole entry, the tested form may be a part): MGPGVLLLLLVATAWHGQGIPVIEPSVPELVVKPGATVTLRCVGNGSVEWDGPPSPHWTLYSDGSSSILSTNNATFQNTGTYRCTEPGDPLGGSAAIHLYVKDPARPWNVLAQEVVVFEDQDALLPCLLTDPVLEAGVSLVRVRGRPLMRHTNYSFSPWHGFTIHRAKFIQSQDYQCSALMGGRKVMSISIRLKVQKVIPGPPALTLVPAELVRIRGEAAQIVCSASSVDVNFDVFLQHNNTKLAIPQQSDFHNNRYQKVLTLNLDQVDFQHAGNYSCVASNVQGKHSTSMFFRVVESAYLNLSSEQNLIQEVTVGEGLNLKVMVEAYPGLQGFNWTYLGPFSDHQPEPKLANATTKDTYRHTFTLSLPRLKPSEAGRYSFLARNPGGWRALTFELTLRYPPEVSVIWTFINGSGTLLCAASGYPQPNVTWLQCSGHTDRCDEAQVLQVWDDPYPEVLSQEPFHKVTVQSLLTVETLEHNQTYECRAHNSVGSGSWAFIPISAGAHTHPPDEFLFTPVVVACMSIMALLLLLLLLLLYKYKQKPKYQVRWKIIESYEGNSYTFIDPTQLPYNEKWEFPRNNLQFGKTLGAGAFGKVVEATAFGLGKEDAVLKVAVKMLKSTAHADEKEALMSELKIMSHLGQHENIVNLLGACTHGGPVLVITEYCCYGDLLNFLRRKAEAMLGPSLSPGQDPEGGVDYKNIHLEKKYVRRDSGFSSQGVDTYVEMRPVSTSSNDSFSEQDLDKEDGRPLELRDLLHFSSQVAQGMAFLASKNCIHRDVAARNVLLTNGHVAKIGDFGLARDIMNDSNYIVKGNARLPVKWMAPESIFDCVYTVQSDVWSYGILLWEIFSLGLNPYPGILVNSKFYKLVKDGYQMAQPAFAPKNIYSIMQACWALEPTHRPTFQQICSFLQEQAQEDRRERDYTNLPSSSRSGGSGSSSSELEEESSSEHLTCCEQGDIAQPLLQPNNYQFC
In short: (§2)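 Z′-Lyte FRET assay with CSF1R or EGFR and 2 μM Tyr4 peptide substrate in 1× kinase buffer. ATP was supplied as a 100 μM solution, a stock and not the final concentration. Compounds were 3-fold serially diluted in DMSO. Reaction ran 1 h at room temperature, followed by 1 h development and a stop reagent. Phospho-peptide, no-ATP and DMSO controls were included. IC50 by curve fitting; mean of at least three independent experiments.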

[9] = biological target: Epidermal growth factor receptor (Homo sapiens, UniProt P00533); experiment: Inhibition of recombinant human wild type GST-tagged EGFR cytoplasmic domain (668 to 1210 residues) expressed in baculovirus using tyr4 peptide as substrate after 1 hr by FRET-based Z'-Lyte assay
Sequence of Epidermal growth factor receptor (P00533 whole entry, the tested form may be a part): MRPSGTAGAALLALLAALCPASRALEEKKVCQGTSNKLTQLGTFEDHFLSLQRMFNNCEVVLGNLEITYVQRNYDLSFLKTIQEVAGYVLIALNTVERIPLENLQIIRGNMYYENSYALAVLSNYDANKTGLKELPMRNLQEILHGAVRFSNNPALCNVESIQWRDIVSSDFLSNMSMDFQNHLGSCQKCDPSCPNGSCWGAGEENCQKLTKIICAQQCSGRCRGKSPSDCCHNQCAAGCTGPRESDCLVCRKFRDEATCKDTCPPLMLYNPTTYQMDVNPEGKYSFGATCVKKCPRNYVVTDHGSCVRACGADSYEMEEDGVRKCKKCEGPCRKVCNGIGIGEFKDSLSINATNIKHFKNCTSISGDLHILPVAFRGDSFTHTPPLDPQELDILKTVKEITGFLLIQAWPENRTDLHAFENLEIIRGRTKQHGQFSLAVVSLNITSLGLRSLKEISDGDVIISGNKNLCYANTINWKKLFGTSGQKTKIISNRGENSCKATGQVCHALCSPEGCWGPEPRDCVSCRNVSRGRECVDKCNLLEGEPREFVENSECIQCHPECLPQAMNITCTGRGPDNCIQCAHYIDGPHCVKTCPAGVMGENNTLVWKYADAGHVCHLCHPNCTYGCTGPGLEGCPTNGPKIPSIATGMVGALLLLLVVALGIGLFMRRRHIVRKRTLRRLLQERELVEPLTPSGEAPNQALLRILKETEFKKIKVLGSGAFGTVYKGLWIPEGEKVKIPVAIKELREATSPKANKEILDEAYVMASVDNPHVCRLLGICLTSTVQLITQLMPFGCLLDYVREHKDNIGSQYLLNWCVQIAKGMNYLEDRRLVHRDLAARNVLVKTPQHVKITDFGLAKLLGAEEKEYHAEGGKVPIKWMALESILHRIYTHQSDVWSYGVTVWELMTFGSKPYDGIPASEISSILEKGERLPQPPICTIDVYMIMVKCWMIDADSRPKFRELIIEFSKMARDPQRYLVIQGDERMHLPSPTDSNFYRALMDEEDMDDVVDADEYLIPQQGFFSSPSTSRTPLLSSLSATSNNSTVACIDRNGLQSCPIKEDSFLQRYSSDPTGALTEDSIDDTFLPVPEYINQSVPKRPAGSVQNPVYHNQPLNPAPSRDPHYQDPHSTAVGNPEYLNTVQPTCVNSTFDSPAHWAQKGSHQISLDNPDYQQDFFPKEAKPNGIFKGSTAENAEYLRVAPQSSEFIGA

Homo sapiens = species: Homo sapiens; experiment: Selectivity ratio of IC50 for recombinant human wild type GST-tagged EGFR cytoplasmic domain (668 to 1210 residues) expressed in baculovirus to IC50 for recombinant human His-tagged CSF1R cytoplasmic domain (538 to 910 residues) expressed in baculovirus; in short: as §2

SMILES	pIC50 [8]	pIC50 [9]	further results
CCC(=O)N1CC[C@H](N2C(=O)N(c3cc(OC)ccc3Cl)Cc3cnc(Nc4ccc(N5CCN(C)CC5)c(C)c4)nc32)C1	8.68	–	AUC (Rattus norvegicus [1]): 5311 ng·h/mL; CL(app) (Rattus norvegicus [2]): 30.7 mL/min/kg; half-life [3]: 1.89 h; bioavailability [4]: 38.6%; AUC(0-inf) [5]: 2770 ng·h/mL; half-life [6]: 3.48 h; Cmax [7]: 988 ng/mL
CCC(=O)N1CC[C@H](N2C(=O)N(c3cccc(OC)c3F)Cc3cnc(Nc4ccc(N5CCN(C)CC5)c(C)c4)nc32)C1	8.35	6.38	Ratio IC50 (Homo sapiens): 99 to 200
Cc1cc(Nc2ncc3c(n2)N([C@H]2CCN(C(=O)C(C)C)C2)C(=O)N(c2ccccc2Cl)C3)ccc1N1CCN(C)CC1	8.17	8.07	–
CCC(=O)N1CC[C@H](N2C(=O)N(c3cc(OC)ccc3F)Cc3cnc(Nc4ccc(N5CCN(C)CC5)cc4)nc32)C1	7.87	5.96	–
CCC(=O)N1CC[C@H](N2C(=O)N(c3cc(OC)ccc3F)Cc3cnc(Nc4ccc(N5CCC6(CCN(C)C6)C5)c(C)c4)nc32)C1 (some centres not stated)	8.17	6.53	–
CCC(=O)N1CC[C@H](N2C(=O)N(c3cc(OC)ccc3F)Cc3cnc(Nc4ccc(N5CCN(C6COC6)CC5)c(C)c4)nc32)C1	8.47	6.52	–
Cc1cc(Nc2ncc3c(n2)N([C@H]2CCN(C(=O)C4CC4)C2)C(=O)N(c2ccccc2Cl)C3)ccc1N1CCN(C)CC1	7.68	7.54	–
Cc1cc(Nc2ncc3c(n2)N([C@H]2CCN(C(=O)CO)C2)C(=O)N(c2ccccc2Cl)C3)ccc1N1CCN(C)CC1	7.70	8.15	–
CCC(=O)N1CC[C@H](N2C(=O)N(c3cccc(OC)c3)Cc3cnc(Nc4ccc(N5CCN(C)CC5)c(C)c4)nc32)C1	8.35	6.38	Ratio IC50 (Homo sapiens): 92
CCC(=O)N1CC[C@H](N2C(=O)N(c3cc(OC)ccc3F)Cc3cnc(Nc4ccc(N5CCN(C)CC5)cc4C)nc32)C1	7.69	5.60	–
CCC(=O)N1CC[C@H](N2C(=O)N(c3cc(OC)ccc3F)Cc3cnc(Nc4ccc(N5CCN(C)CC5)c(C(C)C)c4)nc32)C1	7.59	6.44	–
CCC(=O)N1CC[C@H](N2C(=O)N(c3ccc(Cl)cc3)Cc3cnc(Nc4ccc(N5CCN(C)CC5)c(C)c4)nc32)C1	7.83	6.42	–
CCC(=O)N1CC[C@H](N2C(=O)N(c3ccc(C)cc3)Cc3cnc(Nc4ccc(N5CCN(C)CC5)c(C)c4)nc32)C1	7.69	6.42	–
Cc1cc(Nc2ncc3c(n2)N([C@H]2CCN(C(=O)C4CCCCC4)C2)C(=O)N(c2ccccc2Cl)C3)ccc1N1CCN(C)CC1	7.51	7.60	–
CCC(=O)N1CC[C@H](N2C(=O)N(c3cccc(F)c3)Cc3cnc(Nc4ccc(N5CCN(C)CC5)c(C)c4)nc32)C1	7.82	7.45	–
Cc1cc(Nc2ncc3c(n2)N([C@H]2CCN(C(=O)CC(C)C)C2)C(=O)N(c2ccccc2Cl)C3)ccc1N1CCN(C)CC1	7.99	7.65	–
CCC(=O)N1CC[C@H](N2C(=O)N(c3cc(OC)ccc3F)Cc3cnc(Nc4ccc(N5CCN(C)CC5)c(C)c4)nc32)C1	8.70	6.44	AUC (Rattus norvegicus [1]): 1630 ng·h/mL; CL(app) (Rattus norvegicus [2]): 44 mL/min/kg; half-life [3]: 1.6 h; bioavailability [4]: 17.1%; AUC(0-inf) [5]: 1900 ng·h/mL; half-life [6]: 2.3 h; Cmax [7]: 396 ng/mL; Ratio IC50 (Homo sapiens): 99 to 200
CCC(=O)N1CC[C@H](N2C(=O)N(c3cc(OC)ccc3F)Cc3cnc(Nc4ccc(N5CCN(C)CC5)c(F)c4)nc32)C1	7.77	5.89	–
CCCN1CC[C@H](N2C(=O)N(c3ccccc3Cl)Cc3cnc(Nc4ccc(N5CCN(C)CC5)c(C)c4)nc32)C1	6.74	7.28	–
CCCC(=O)N1CC[C@H](N2C(=O)N(c3ccccc3Cl)Cc3cnc(Nc4ccc(N5CCN(C)CC5)c(C)c4)nc32)C1	8.00	7.54	–
CCC(=O)N1CC[C@H](N2C(=O)N(c3cc(OC)ccc3F)Cc3cnc(Nc4ccc(N5CCN(C)CC5)c(Cl)c4)nc32)C1	7.83	5.92	–

Further molecules by rising pIC50 [8], results first:

pIC50 [8]	pIC50 [9]	SMILES	further results
7.55	6.59	CCC(=O)N1CC[C@H](N2C(=O)N(c3cccc(OC(F)F)c3)Cc3cnc(Nc4ccc(N5CCN(C)CC5)c(C)c4)nc32)C1	–
7.64	7.58	Cc1cc(Nc2ncc3c(n2)N([C@H]2CCN(C(=O)CN(C)C)C2)C(=O)N(c2ccccc2Cl)C3)ccc1N1CCN(C)CC1	–
7.79	6.44	CCC(=O)N1CC[C@H](N2C(=O)N(c3cccc(C)c3)Cc3cnc(Nc4ccc(N5CCN(C)CC5)c(C)c4)nc32)C1	–
7.99	5.89	CCC(=O)N1CC[C@H](N2C(=O)N(c3cc(OC)ccc3F)Cc3cnc(Nc4ccc(N(C)CCN(C)C)c(C)c4)nc32)C1	–
8.19	6.66	CCC(=O)N1CC[C@H](N2C(=O)N(c3cc(OC)ccc3F)Cc3cnc(Nc4ccc(N5CC6(CCN(C)CC6)C5)c(C)c4)nc32)C1	–
8.25	8.12	CCC(=O)N1CC[C@H](N2C(=O)N(c3ccccc3C)Cc3cnc(Nc4ccc(N5CCN(C)CC5)c(C)c4)nc32)C1	–
8.26	7.92	CC(=O)N1CC[C@H](N2C(=O)N(c3ccccc3Cl)Cc3cnc(Nc4ccc(N5CCN(C)CC5)c(C)c4)nc32)C1	–
8.33	6.54	CCC(=O)N1CC[C@H](N2C(=O)N(c3cc(OC)ccc3F)Cc3cnc(Nc4ccc(N5CCC(N(C)C)CC5)c(C)c4)nc32)C1	–
8.36	6.38	CCC(=O)N1CC[C@H](N2C(=O)N(c3cccc(OC)c3Cl)Cc3cnc(Nc4ccc(N5CCN(C)CC5)c(C)c4)nc32)C1	Ratio IC50 (Homo sapiens): 99 to 200
